Reference: ChEMBL document CHEMBL5380846, “2-Aminobenzoxazole Derivatives as Potent Inhibitors of the Sphingosine-1-Phosphate Transporter Spinster Homolog 2 (Spns2)” (J Med Chem, 2023)
Activity calls are given as the source filed them. The rule behind the calls is not given here.

Legend:
[1] = biological target: T1, Sphingosine-1-phosphate transporter SPNS2 (Mus musculus) (UniProt Q91VM4); assay: Inhibition of mouse Spns2 expressed in Hela cells assessed as S1P release at 1 uM incubated for 18 to 20 hrs by LC-MS/MS analysis relative to control; assay type: cell-based; conditions: time 18-20 hrs
T1 sequence (whole entry): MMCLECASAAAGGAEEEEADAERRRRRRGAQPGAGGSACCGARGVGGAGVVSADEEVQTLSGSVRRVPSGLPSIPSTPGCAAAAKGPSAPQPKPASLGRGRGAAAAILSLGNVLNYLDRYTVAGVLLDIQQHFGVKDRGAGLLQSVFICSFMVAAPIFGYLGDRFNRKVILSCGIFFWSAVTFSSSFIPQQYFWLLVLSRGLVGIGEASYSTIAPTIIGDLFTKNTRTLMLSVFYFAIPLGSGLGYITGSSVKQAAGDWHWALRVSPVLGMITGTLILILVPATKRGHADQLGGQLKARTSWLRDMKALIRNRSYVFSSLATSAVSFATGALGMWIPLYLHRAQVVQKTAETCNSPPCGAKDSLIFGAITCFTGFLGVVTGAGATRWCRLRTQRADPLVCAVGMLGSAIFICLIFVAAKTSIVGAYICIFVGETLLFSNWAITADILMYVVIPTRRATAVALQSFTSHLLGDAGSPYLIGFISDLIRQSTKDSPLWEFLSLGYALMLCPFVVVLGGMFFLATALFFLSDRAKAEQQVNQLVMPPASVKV
Procedure, shortened: (§1)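 HeLa cells stably transfected (G418 selection) with mouse Spns2, grown to near confluence. Medium was replaced with RPMI 1640 containing 0.2% fatty acid-free BSA, 1 mM 4-deoxypyridoxine, 2 mM NaF and 0.2 mM Na3VO4. Compound was added to duplicate wells (0-2 μM) for 18–20 h. Medium S1P was measured by LC-MS/MS against d7-S1P and expressed as % inhibition versus no-inhibitor control.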

[2] = biological target: T1, Sphingosine-1-phosphate transporter SPNS2 (Mus musculus); assay: Inhibition of mouse Spns2 expressed in Hela cells assessed as S1P release at 0.3 uM incubated for 18 to 20 hrs by LC-MS/MS analysis relative to control; assay type: cell-based; conditions: time 18-20 hrs; procedure, shortened: as §1
[3] = test system: Mus musculus; assay: Decrease in circulating lymphocyte count in mouse C57BL/6j blood at 10 mg/kg, ip […]
[4] = test system: Mus musculus; assay: Decrease in plasma S1P level in mouse C57BL/6j at 10 mg/kg, ip measured after 4 hrs by LC-MS/MS analysis; assay type: functional, organism-based
Procedure, shortened: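 Female C57BL/6j mice were injected IP at 10 mg/Kg, or with vehicle (PEG400/ethanol/solutol/water). Plasma was taken 4 h post dose. S1P was quantified by LC-MS/MS after TCA precipitation with a d7-S1P internal standard and methanol extraction. Comparison was by t-test.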

SMILES | inhibition [1] | further results
CCCCCCCCCCc1ccc2oc(CCCCCN)nc2c1 | 25% | –
CCCCCCCCCCc1ccc2oc(CCN)nc2c1 | 5% | –
CCCCCCCCCCc1ccc2oc(NC[C@H]3CCCN3)nc2c1 | 0% | –
CCCCCCCCCCc1ccc2oc(NC3CNC3)nc2c1 | 20% | –
CCCCCCCCCCc1ccc2oc(NCCCCN)nc2c1 | 32% | –
CCCCCCCCCCc1ccc2oc(NC[C@@H]3CCCNC3)nc2c1 | 32% | –
CCCCCCCCCCc1ccc2oc(NCCCCCN)nc2c1 | 35% | –
CCCCCCCCCc1ccc2oc(NC[C@H]3CCNC3)nc2c1 | – | inhibition [2]: 77%
CCCCCCCCCCc1ccc2oc(NCCCN)nc2c1 | 15% | –
CCCCCCCCCCc1ccc2oc(NC[C@H]3CCNC3)nc2c1 | 87% | inhibition [2]: 56%; Activity [3]: Active; Activity [4]: inactive
CCCCCCCCCCc1ccc2oc(NC[C@@H]3CCNC3)nc2c1 | 50% | –
CCCCCCCCCCc1ccc2oc(NCCN)nc2c1 | 16% | –
CCCCCCCCCCCc1ccc2oc(NC[C@H]3CCNC3)nc2c1 | – | inhibition [2]: 52%
CCCCCCCCCCc1ccc2oc(N(C)CCN)nc2c1 | 0% | –
CCCCCCCCCCc1ccc2oc(N3CC[C@H](N)C3)nc2c1 | 1% | –
CCCCCCCCCCc1ccc2oc(N[C@@H]3CCNC3)nc2c1 | 47% | –
CCCCCCCCCCc1ccc2[nH]c(NC[C@H]3CCNC3)nc2c1 | – | inhibition [2]: 34%
CCCCCCCCCCCCc1ccc2oc(NC[C@H]3CCNC3)nc2c1 | – | inhibition [2]: 36%
CCCCCCCCCCc1ccc2oc(NCC3CCNCC3)nc2c1 | 14% | –
CCCCCCCCCCc1ccc2oc(N[C@@H]3CCCNC3)nc2c1 | 63% | –
CCCCCCCCc1ccc2oc(NC[C@H]3CCNC3)nc2c1 | – | inhibition [2]: 42%

Further lines, with some results ahead:

inhibition [1] | SMILES | further results
44% | CCCCCCCCCCc1ccc(-c2noc(CCCN)n2)cc1 | inhibition [2]: 30%
50% | CCCCCCCCCCc1ccc2oc(N[C@H]3CCCNC3)nc2c1 | –
54% | CCCCCCCCCCc1ccc2oc(NC3CCNCC3)nc2c1 | –
40% | CCCCCCCCCCc1ccc2oc(CCCN)nc2c1 | –
0% | CCCCCCCCCCc1ccc2oc(CCCCN)nc2c1 | –
75% | CCCCCCCCCCc1ccc2oc(N[C@H]3CCNC3)nc2c1 | –
6% | CCCCCCCCCCc1ccc2oc(NC[C@@H]3CCCN3)nc2c1 | –
4% | CCCCCCCCCCc1ccc2oc(N3CC[C@@H](N)C3)nc2c1 | –
25% | CCCCCCCCCCc1ccc2oc(N(CCN)CCN)nc2c1 | –
2% | CCCCCCCCCCc1ccc2oc(NC[C@H]3CCCNC3)nc2c1 | –
18% | CCCCCCCCCCc1ccc2oc(N3CCNCC3)nc2c1 | –
